In paper PMC2674070 (Journal of immunology (Baltimore, Md. : 1950), 2009):
Ends that are not written are not given here.

These compounds were tested against H-2K^b (Mus musculus, UniProt P01901) (assay: MHC peptide-binding assay, purified H-2K^b).
In short: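 Radiolabelled (chloramine-T) reference peptide at 0.1-1 nM is incubated at room temperature for 2 days with purified MHC (1 µM to 1 nM), 1-3 µM human β2-microglobulin and protease inhibitors. MHC-peptide complexes are captured on plates coated with Y3 (anti-H-2K^b) antibody, and bound cpm are read by microscintillation counting. Test peptides are ≥95% pure by reverse-phase HPLC.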

Chain of H-2K^b (P61769 21-119): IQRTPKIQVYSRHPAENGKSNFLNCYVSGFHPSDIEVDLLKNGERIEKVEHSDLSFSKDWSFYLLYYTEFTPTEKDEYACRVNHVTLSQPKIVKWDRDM
Chain of H-2K^b (P01901 22-369): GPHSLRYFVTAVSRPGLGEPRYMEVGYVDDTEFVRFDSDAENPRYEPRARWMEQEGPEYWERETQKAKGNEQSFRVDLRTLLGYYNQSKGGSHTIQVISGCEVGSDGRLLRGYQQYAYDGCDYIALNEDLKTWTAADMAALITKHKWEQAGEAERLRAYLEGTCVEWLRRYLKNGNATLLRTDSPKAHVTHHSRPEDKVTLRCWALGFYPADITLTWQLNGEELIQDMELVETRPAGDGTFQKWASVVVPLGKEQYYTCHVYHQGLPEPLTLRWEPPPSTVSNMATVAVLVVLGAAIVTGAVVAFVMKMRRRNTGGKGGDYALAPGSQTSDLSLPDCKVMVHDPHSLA

**Q.** How did the IC50 turn out when RMLINRFTM [NS5_237-245] was run?
**A.** < 2000 nM

**Q.** Which IC50 does the source give for `CC(C)C[C@H](NC(=O)[C@H](CO)NC(=O)[C@@H](NC(=O)[C@H](CC(N)=O)NC(=O)[C@@H](NC(=O)[C@H](CO)NC(=O)[C@@H](N)CO)C(C)C)C(C)C)C(=O)N[C@H](C(=O)O)[C@@H](C)O` [NS4B59-66] here?
**A.** < 2000 nM

**Q.** With LAVTIMAIL [NS2A145-153] as the compound, how does the IC50 read?
**A.** < 2000 nM

**Q.** Which IC50 does the source give for FSLGVLGM [NS2A8-15] here?
**A.** < 2000 nM

**Q.** For VSWTMKIL [Epitope E451-458], which IC50 is on record?
**A.** 458 nM

**Q.** TAIANQATV [NS4B66-74] was tested. Which IC50 did it give?
**A.** < 2000 nM

What follows are compounds tested against H-2D^b (Mus musculus, UniProt P01899) (assay: MHC peptide-binding assay, purified H-2D^b).
Chain of H-2D^b (P01899 25-362): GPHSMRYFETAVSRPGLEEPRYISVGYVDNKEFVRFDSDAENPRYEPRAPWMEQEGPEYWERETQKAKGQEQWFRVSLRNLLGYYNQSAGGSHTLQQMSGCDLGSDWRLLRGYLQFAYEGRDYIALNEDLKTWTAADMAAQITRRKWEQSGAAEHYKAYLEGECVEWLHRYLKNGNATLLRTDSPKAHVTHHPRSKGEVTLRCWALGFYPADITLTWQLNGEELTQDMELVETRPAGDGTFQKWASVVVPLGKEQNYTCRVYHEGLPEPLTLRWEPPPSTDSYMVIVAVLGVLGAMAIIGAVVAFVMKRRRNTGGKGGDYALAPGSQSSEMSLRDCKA
Chain of H-2D^b (P61769 21-119, further chain): as the sequence (P61769 21-119) above

**Q.** MTMRCIGI [Epitope E-2-6] was tested. Which IC50 did it give?
**A.** < 2000 nM

**Q.** With RALIFILL [Epitope M60-67] as the compound, how does the IC50 read?
**A.** < 2000 nM

**Q.** For VSWTMKIL [Epitope E451-458], which IC50 is on record?
**A.** < 2000 nM
